Laboratory results as given in ChEMBL document CHEMBL3758165, “In vitro interactions between anidulafungin and nonsteroidal anti-inflammatory drugs on biofilms of Candida spp” (2016).

Experiments:
Assay type in all cases: functional
[1] = tested on: Meyerozyma guilliermondii; experiment: Potentiation of anidulafungin-induced antibiofilm activity against Candida guilliermondii ATCC 6260 at 0.1 uM to 100 mM after 48 hrs by XTT reduction assay relative to control; set-up: scale not given: the % may be the effect or the level left
Summary of the method: (§1)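 Biofilms grown on sterilized PVC disks: 1·10^6 cfu/ml Candida cells adhered for 1.5 h at 37 °C with shaking, washed with PBS, then matured 48 h at 37 °C in RPMI 1640 (MOPS, pH 7). Preformed biofilms were washed and exposed to drug, alone or in two-dimensional checkerboard combination, in RPMI 1640 for 24 h at 37 °C on a rocker.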

[2] = tested on: Nakaseomyces glabratus; experiment: Antibiofilm activity against Candida glabrata ATCC 15126 by two dimensional checkerboard dilution method in presence of anidulafungin; summary of the method: as §1
[3] = tested on: Candida albicans; experiment: Antibiofilm activity against Candida albicans ATCC 10231 assessed as fractional inhibitory concentration by two dimensional checkerboard dilution method in presence of anidulafungin
Summary of the method: (§2)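 Biofilms grown on PVC disks: 1·10^6 cfu/ml in RPMI 1640 (MOPS, pH 7), 1.5 h adhesion at 37 °C with shaking, PBS wash, 48 h maturation at 37 °C. Preformed biofilms exposed 24 h at 37 °C to anidulafungin/NSAID checkerboard combinations in RPMI. XTT-menadione reduction read at 490 nm. SMIC = 50% metabolic reduction versus drug-free control. Triplicate runs on different days; FIC index calculated.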

[4] = tested on: Candida albicans; experiment: Antibiofilm activity against Candida albicans ATCC 10231 at 0.1 uM to 100 mM after 48 hrs by XTT reduction assay relative to control; set-up: scale not given: the % may be the effect or the level left; summary of the method: as §1
[5] = tested on: Meyerozyma guilliermondii; experiment: Antibiofilm activity against Candida guilliermondii a410 at 1 mM after 24 hrs by XTT reduction assay relative to control; set-up: scale not given: the % may be the effect or the level left; summary of the method: as §1
[6] = tested on: Candida albicans; experiment: Antibiofilm activity against Candida albicans ATCC 90028 at 1 mM after 24 hrs by XTT reduction assay relative to control; set-up: scale not given: the % may be the effect or the level left; summary of the method: as §1
[7] = tested on: Meyerozyma guilliermondii; experiment: Potentiation of anidulafungin-induced antibiofilm activity against Candida guilliermondii ATCC 6260 assessed as anidulafungin-fractional inhibitory concentration index by two dimensional checkerboard dilution method; summary of the method: as §2
[8] = tested on: Meyerozyma guilliermondii; experiment: Potentiation of anidulafungin-induced antibiofilm activity against Candida guilliermondii a83 assessed as anidulafungin-fractional inhibitory concentration index by two dimensional checkerboard dilution method; summary of the method: as §2
[9] = tested on: Meyerozyma guilliermondii; experiment: Antibiofilm activity against Candida guilliermondii a83 at 0.1 uM to 100 mM after 48 hrs by XTT reduction assay relative to control; set-up: scale not given: the % may be the effect or the level left; summary of the method: as §1
[10] = tested on: Meyerozyma guilliermondii; experiment: Antibiofilm activity against Candida guilliermondii ATCC 6260 at 1 mM after 24 hrs by XTT reduction assay relative to control; set-up: scale not given: the % may be the effect or the level left; summary of the method: as §1
[11] = tested on: Meyerozyma guilliermondii; experiment: Potentiation of anidulafungin-induced antibiofilm activity against Candida guilliermondii a83 at 0.1 uM to 100 mM after 48 hrs by XTT reduction assay relative to control; set-up: scale not given: the % may be the effect or the level left; summary of the method: as §1
[12] = tested on: Candida albicans; experiment: Antibiofilm activity against Candida albicans ATCC 24433 by two dimensional checkerboard dilution method; summary of the method: as §1
[13] = tested on: Nakaseomyces glabratus; experiment: Potentiation of anidulafungin-induced antibiofilm activity against Candida glabrata 18a10 at 0.1 uM to 100 mM after 48 hrs by XTT reduction assay relative to control; set-up: scale not given: the % may be the effect or the level left; summary of the method: as §1
[14] = tested on: Meyerozyma guilliermondii; experiment: Antibiofilm activity against Candida guilliermondii ATCC 6260 at 0.1 uM to 100 mM after 48 hrs by XTT reduction assay relative to control; set-up: scale not given: the % may be the effect or the level left; summary of the method: as §1
[15] = tested on: Candida albicans; experiment: Antibiofilm activity against Candida albicans ATCC 24433 at 0.1 uM to 100 mM after 48 hrs by XTT reduction assay relative to control; set-up: scale not given: the % may be the effect or the level left; summary of the method: as §1
[16] = tested on: Meyerozyma guilliermondii; experiment: Antibiofilm activity against Candida guilliermondii ATCC 6260 by two dimensional checkerboard dilution method in presence of diclofenac
Summary of the method: (§3)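 Preformed 48 h disk biofilms (RPMI 1640, MOPS pH 7, 37 °C), PBS-washed, exposed 24 h at 37 °C on rocker to two-dimensional checkerboard of anidulafungin plus NSAID in RPMI; NSAID final 0.1 µM to 100 mM. XTT reduction at 490 nm; SMIC = combination giving 50% metabolic reduction versus drug-free control; FIC index calculated; triplicate on different days.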

[17] = tested on: Meyerozyma guilliermondii; experiment: Antibiofilm activity against Candida guilliermondii a410 by two dimensional checkerboard dilution method in presence of ibuprofen
Summary of the method: (§4)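 Biofilms were grown on PVC disks from 2 ml of a 1·10^6 cfu/ml cell suspension. Adhesion ran 1.5 h at 37 °C with shaking at 100 rpm. Disks were PBS-washed, then matured 48 h at 37 °C in RPMI 1640 (MOPS, pH 7). Biofilms were washed again and given 24 h at 37 °C of anidulafungin/NSAID checkerboard combinations (NSAID final 0.1 µM–100 mM). Read-out was XTT-menadione (2 h, 37 °C, 490 nm). SMIC was defined as 50% reduction versus drug-free control, from which FICI was calculated. Triplicates were run on different days.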

[18] = tested on: Meyerozyma guilliermondii; experiment: Antibiofilm activity against Candida guilliermondii a83 by two dimensional checkerboard dilution method in presence of aspirin; summary of the method: as §4
[19] = tested on: Candida albicans; experiment: Antibiofilm activity against Candida albicans 17a18 by two dimensional checkerboard dilution method in presence of ibuprofen; summary of the method: as §3
[20] = tested on: Candida albicans; experiment: Antibiofilm activity against Candida albicans ATCC 90028 assessed as fractional inhibitory concentration by two dimensional checkerboard dilution method in presence of ibuprofen; summary of the method: as §3
[21] = tested on: Candida albicans; experiment: Antibiofilm activity against Candida albicans ATCC 10231 by two dimensional checkerboard dilution method in presence of diclofenac; summary of the method: as §3
[22] = tested on: Candida albicans; experiment: Antibiofilm activity against Candida albicans ATCC 24433 assessed as fractional inhibitory concentration by two dimensional checkerboard dilution method in presence of aspirin; summary of the method: as §3
[23] = tested on: Candida albicans; experiment: Antibiofilm activity against Candida albicans ATCC 90028 by two dimensional checkerboard dilution method in presence of ibuprofen; summary of the method: as §3
[24] = tested on: Candida albicans; experiment: Antibiofilm activity against Candida albicans ATCC 24433 by two dimensional checkerboard dilution method in presence of ibuprofen; summary of the method: as §3
[25] = tested on: Meyerozyma guilliermondii; experiment: Antibiofilm activity against Candida guilliermondii ATCC 6260 assessed as fractional inhibitory concentration by two dimensional checkerboard dilution method in presence of diclofenac; summary of the method: as §3
[26] = tested on: Candida albicans; experiment: Antibiofilm activity against Candida albicans ATCC 24433 after 48 hrs by XTT reduction assay relative to control; set-up: scale not given: the % may be the effect or the level left
Summary of the method: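 Biofilms grown on autoclaved PVC disks: 1·10^6 cfu ml-1 cells, adhesion 1.5 h at 37 °C shaking 100 rpm, PBS wash, then 48 h at 37 °C in RPMI 1640 (MOPS, pH 7). Metabolic activity read by XTT–menadione reduction, 2 h at 37 °C, supernatant formazan at 490 nm, relative to drug-free control; triplicate on different days.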

[27] = tested on: Nakaseomyces glabratus; experiment: Antibiofilm activity against Candida glabrata ATCC 15126 by two dimensional checkerboard dilution method in presence of diclofenac; summary of the method: as §3
[28] = tested on: Nakaseomyces glabratus; experiment: Antibiofilm activity against Candida glabrata ATCC 15126 assessed as fractional inhibitory concentration by two dimensional checkerboard dilution method in presence of ibuprofen; summary of the method: as §3
[29] = tested on: Candida albicans; experiment: Antibiofilm activity against Candida albicans 17a18 assessed as fractional inhibitory concentration by two dimensional checkerboard dilution method in presence of aspirin; summary of the method: as §3
[30] = tested on: Nakaseomyces glabratus; experiment: Antibiofilm activity against Candida glabrata 18a10 by two dimensional checkerboard dilution method in presence of diclofenac; summary of the method: as §3
[31] = tested on: Candida albicans; experiment: Antibiofilm activity against Candida albicans ATCC 24433 assessed as fractional inhibitory concentration by two dimensional checkerboard dilution method in presence of ibuprofen; summary of the method: as §3

SMILES	Activity [1] [%]	MIC [2] [µM]	Ratio [3]	Activity [4] [%]	Activity [6] [%]	fractional inhibitory concentration index (FICI) [7]	fractional inhibitory concentration index (FICI) [8]	Activity [9] [%]	Activity [11] [%]	MIC [12]	Activity [13] [%]	Activity [15] [%]	also measured
CC(=O)Oc1ccccc1C(=O)O [ASPIRIN]	50.37	10	0.05	49.21	44.72	0.15	0.1	46.22	45.32	1000 µM	48.58		Activity [5]: 43.25%; Activity [10]: 54.12%
O=C([O-])Cc1ccccc1Nc1c(Cl)cccc1Cl.[Na+] [DICLOFENAC SODIUM]	57.69	20000	0.05	53.57		0.45	0.3	57.87	55.64	100000 µM	58.66	50.25	Activity [14]: 60.98%
CC(C)Cc1ccc(C(C)C(=O)O)cc1 (stereo not drawn) [IBUPROFEN]	53.32	40	0.05		25.62	0.3	0.25	56.78	52.11	1000 µM	62.33	22.45	
CCCCCOc1ccc(-c2ccc(-c3ccc(C(=O)N[C@@H]4C[C@@H](O)[C@@H](O)NC(=O)[C@@H]5[C@@H](O)[C@@H](C)CN5C(=O)[C@H]([C@@H](C)O)NC(=O)[C@H]([C@H](O)[C@@H](O)c5ccc(O)cc5)NC(=O)[C@@H]5C[C@@H](O)CN5C(=O)[C@H]([C@H](C)O)NC4=O)cc3)cc2)cc1										2 µg/mL			MIC [16]: 0.1 µg/mL; MIC [17]: 0.4 µg/mL; MIC [18]: 0.1 µg/mL; MIC [19]: 0.4 µg/mL; Ratio [20]: 0.2; MIC [21]: 0.1 µg/mL; Ratio [22]: 0.05; MIC [23]: 0.4 µg/mL; MIC [24]: 0.4 µg/mL; Ratio [25]: 0.05; Activity [26]: 25.06%; MIC [27]: 0.2 µg/mL; Ratio [28]: 0.05; Ratio [29]: 0.05; MIC [30]: 0.2 µg/mL; Ratio [31]: 0.2
